Assays:
Type in all cases: in vivo, human
[1] = system: patients with locally advanced rectal cancer; assay: Dose-limiting toxicities
[2] = system: locally advanced rectal cancer; assay: Neoadjuvant rectal; settings: for NAR score, median: patients who underwent surgery
Summary of the method: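 Patients without clinical complete response were to have surgery 9.5±2 weeks after CRT completion. On the resected tissue, tumour regression was graded by the modified Ryan scheme, from 0 (complete response) to 3 (poor or no response). The NAR score was calculated only for operated patients, with lower scores denoting better prognosis.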

[3] = system: patients with locally advanced rectal cancer; assay: Treatment-emergent adverse events
[4] = Overall, peposertib 50-250 mg + RT + capecitabine, n = 19
[5] = peposertib 50 mg + RT + capecitabine, n = 1

COc1ccc([C@@H](O)c2cc(-c3ncnc4cc(N5CCOCC5)ccc34)c(F)cc2Cl)nn1 [Peposertib]
DLT reported overall ([1]; all dose cohorts): five
Peposertib dose considered tolerable in combination with RT and capecitabine ([1]; based on the totality of safety data): ≤ 150 mg once daily
Dose-limiting toxicities, patients with DLT of evaluable patients ([1]; peposertib 100 mg once daily + CRT, radiation skin injury and enterocolitis): one out of five
Dose-limiting toxicities, patients with DLT of evaluable patients ([1]; peposertib 250 mg once daily + CRT, two enterocolitis and one proctitis): three out of six
MTD and RP2D ([1]; peposertib + capecitabine-based CRT, study enrollment prematurely discontinued): not declared
NAR score, median ([2]; 100-mg dose cohort): 9.4
NAR score, median ([2]; 150-mg dose cohort): 13.8
NAR score, median ([2]; 250-mg dose cohort): 15.0
Patients with a Ryan score of 1 ([2]; one each in the 100-mg and 150-mg cohorts): two patients
Grade 4 TEAE: lymphocyte count decrease ([3]; 100-mg cohort): 1 n
Grade 4 TEAE: lymphopenia ([3]; 100-mg cohort): 1 n
Grade 4 TEAE: lymphopenia ([3]; 150-mg cohort): 1 n
Grade 4 TEAE: enterocolitis ([3]; 250-mg cohort): 1 n
Grade 4 TEAE: leukopenia and lymphocyte count decrease ([3]; 250-mg cohort): 1 n
Patients with any Capecitabine-related TEAE [3, 4]: 19 (100) n (%)
Patients with any Capecitabine-related grade ≥3 TEAE [3, 4]: 10 (53) n (%)
Patients with any Capecitabine-related grade ≥4 TEAE [3, 4]: 5 (26) n (%)
Patients with any Capecitabine-related serious TEAE [3, 4]: 5 (26) n (%)
Patients with any Grade ≥3 TEAE [3, 4]: 14 (74) n (%)
Patients with any Grade ≥4 TEAE [3, 4]: 5 (26) n (%)
Patients with any Peposertib-related TEAE [3, 4]: 17 (90) n (%)
Patients with any Peposertib-related grade ≥ 3TEAE [3, 4]: 13 (68) n (%)
Patients with any Peposertib-related grade ≥4 TEAE [3, 4]: 5 (26) n (%)
Patients with any Peposertib-related serious TEAE [3, 4]: 6 (32) n (%)
Patients with any RT-related TEAE [3, 4]: 19 (100) n (%)
Patients with any RT-related grade ≥3 TEAE [3, 4]: 9 (47) n (%)
Patients with any RT-related grade ≥4 TEAE [3, 4]: 4 (21) n (%)
Patients with any RT-related serious TEAE [3, 4]: 5 (26) n (%)
Patients with any Serious TEAE [3, 4]: 7 (37) n (%)
Patients with any TEAE [3, 4]: 19 (100) n (%)
Patients with any TEAE leading to death [3, 4]: 0 n (%)
Patients with any TEAE leading to permanent discontinuation of RT [3, 4]: 2 (11) n (%)
Patients with any TEAE leading to permanent discontinuation of capecitabine [3, 4]: 3 (15.8) n (%)
Patients with any TEAE leading to permanent discontinuation of peposertib [3, 4]: 4 (21) n (%)
Patients with any TEAE leading to study discontinuation [3, 4]: 0 n (%)
Most frequently reported TEAE: fatigue ([3]; across all cohorts, n = 9): 47.4%
Most frequently reported TEAE: nausea ([3]; across all cohorts, n = 9): 47.4%
Most frequently reported TEAE: proctitis ([3]; across all cohorts, n = 9): 47.4%
Most frequently reported TEAE: diarrhea ([3]; across all cohorts, n = 15): 78.9%
Patients with grade ≥3 TEAE ([3]; all cohorts, 14 of 19 patients): 73.7%
Grade ≥3 TEAE: diarrhea ([3]; all cohorts, n = 19): 15.8%
Grade ≥3 TEAE: enterocolitis ([3]; all cohorts, n = 19): 15.8%
Grade ≥3 TEAE: lymphocyte count decreased ([3]; all cohorts, n = 19): 36.8%
Grade ≥3 TEAE: lymphopenia ([3]; all cohorts, n = 19): 21.1%
Patients with any Capecitabine-related TEAE [3, 5]: 1 (100) n (%)
Patients with any Capecitabine-related grade ≥3 TEAE [3, 5]: 0 (0) n (%)
Patients with any Capecitabine-related grade ≥4 TEAE [3, 5]: 0 (0) n (%)
Patients with any Capecitabine-related serious TEAE [3, 5]: 0 n (%)
Patients with any Grade ≥3 TEAE [3, 5]: 0 (0) n (%)
Patients with any Grade ≥4 TEAE [3, 5]: 0 (0) n (%)
Patients with any Peposertib-related TEAE [3, 5]: 1 (100) n (%)
Patients with any Peposertib-related grade ≥ 3TEAE [3, 5]: 0 (0) n (%)
Patients with any Peposertib-related grade ≥4 TEAE [3, 5]: 0 (0) n (%)
Patients with any Peposertib-related serious TEAE [3, 5]: 0 n (%)
Patients with any RT-related TEAE [3, 5]: 1 (100) n (%)
Patients with any RT-related grade ≥3 TEAE [3, 5]: 0 (0) n (%)
Patients with any RT-related grade ≥4 TEAE [3, 5]: 0 (0) n (%)
Patients with any RT-related serious TEAE [3, 5]: 0 n (%)
Patients with any Serious TEAE [3, 5]: 0 n (%)
Patients with any TEAE [3, 5]: 1 (100) n (%)
Patients with any TEAE leading to death [3, 5]: 0 n (%)
Patients with any TEAE leading to permanent discontinuation of RT [3, 5]: 0 (0) n (%)
Patients with any TEAE leading to permanent discontinuation of capecitabine [3, 5]: 0 (0) n (%)
Patients with any TEAE leading to permanent discontinuation of peposertib [3, 5]: 0 (0) n (%)
